According to PubChem BioAssay:
Active and inactive are the calls of the source.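 Rule for the calls, unless noted: active = GFP response above 150% of the DMSO level; inconclusive = fewer than 70 events counted for a yeast strain; inactive = the rest.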

How the values were obtained:
[1] = RPL19A-GFP modulators, yeast TOR pathway, confirmation, cell-based, S. cerevisiae, flow cytometry, cherry picks, mother/daughter gates (AID 2270;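 active = GFP response below 50% of the DMSO control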); conditions: S. cerevisiae RPL19A-GFP strain, 3 h, at 10 µM, stronger effect = lower value, 100 = same GFP as DMSO wells
[2] = LAP4-GFP expression modulators in yeast, confirmation, cell-based, cherry picks, flow cytometry, mother/daughter gates (AID 2271;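 active = GFP response above 150% of the DMSO control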;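 note: ratio of sample to DMSO plate mean so 100% equals DMSO level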); conditions: S. cerevisiae LAP4-GFP strain, 3 h, at 10 µM, stronger effect = higher value, 100 means same as DMSO control
How it was run: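 Test system: GFP-fusion yeast strain / Amount: 0.2 OD600 cells / Buffer or medium: SC medium / Dosing: 10 µM single dose / Incubation: compound exposure 3 h at 30 °C, end-over-end rotation / Detection: HT flow cytometry, GFP fluorescence channel / Evaluation: median GFP fluorescence as percent of plate-mean DMSO wells / Control set: DMSO-only negative wells, rapamycin 400 ng/mL positive wells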

[3] = modulators of MEP2-GFP levels in yeast, confirmation, S. cerevisiae, flow cytometry GFP, cherry picks (AID 2272;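 active = GFP response above 150% of the DMSO control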;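 note: ratio of well signal to plate DMSO mean so 100% equals DMSO level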); conditions: S. cerevisiae MEP2-GFP strain, 3 h, at 10 µM, stronger effect = higher value
[4] = AGP1-GFP expression modulators, hit retest, confirmation, cell-based, flow cytometry, S. cerevisiae, cherry picks (AID 2273);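 note: median GFP channel fluorescence over the whole cell population gate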; conditions: S. cerevisiae AGP1-GFP strain, 3 h, at 10 µM
[5] = modulators of CIT2-GFP expression in yeast, confirmation, S. cerevisiae, GFP fusion, cherry picks, mother/daughter gates (AID 2274); conditions: S. cerevisiae CIT2-GFP strain, flow cytometry, 3 h, at 10 µM, stronger effect = higher value
[6] = measured here: daughter cell gate
[7] = measured here: mother cell gate
[8] = measured here: daughter cell gate response
[9] = measured here: mother cell gate response

## Cc1cccc(C(=O)Nc2ccc(O)cc2)c1
[1]
  GFP response vs DMSO: 97.6% (inactive)
[1]; [6]
  GFP response vs DMSO: 97%
[1]; [7]
  GFP response vs DMSO: 97.3%
[2]
  GFP response relative to DMSO: 100% (inactive)
[2]; [8]
  GFP response relative to DMSO: 99%
[2]; [9]
  GFP response relative to DMSO: 101%
[3]
  GFP response vs DMSO: 108% (inactive)
[4]
  GFP response, % of DMSO: 104% (inactive)
[5]
  GFP response, % of DMSO: 103% (inactive)
[5]; [6]
  GFP response, % of DMSO: 101%
[5]; [7]
  GFP response, % of DMSO: 104%

## O=C(O/N=C(\c1ccccc1)c1ccncc1)c1ccccc1Cl
[1]
  GFP response vs DMSO: 77% (inactive)
[1]; [6]
  GFP response vs DMSO: 74.3%
[1]; [7]
  GFP response vs DMSO: 79.7%
[2]
  GFP response relative to DMSO: 119% (inactive)
[2]; [8]
  GFP response relative to DMSO: 118%
[2]; [9]
  GFP response relative to DMSO: 123%
[3]
  GFP response vs DMSO: 91% (inactive)
[4]
  GFP response, % of DMSO: 91.8% (inactive)
[5]
  GFP response, % of DMSO: 68.1% (inactive)
[5]; [6]
  GFP response, % of DMSO: 69.2%
[5]; [7]
  GFP response, % of DMSO: 69.2%

## CC(=O)c1ccc(NC(=O)CN2CCC(NC(=O)C3CCCCC3)CC2)cc1
[1]
  GFP response vs DMSO: 102% (inactive)
[1]; [6]
  GFP response vs DMSO: 102%
[1]; [7]
  GFP response vs DMSO: 103%
[2]
  GFP response relative to DMSO: 98.8% (inactive)
[2]; [8]
  GFP response relative to DMSO: 97.9%
[2]; [9]
  GFP response relative to DMSO: 99.5%
[3]
  GFP response vs DMSO: 104% (inactive)
[4]
  GFP response, % of DMSO: 95.6% (inactive)
[5]
  GFP response, % of DMSO: 96.4% (inactive)
[5]; [6]
  GFP response, % of DMSO: 98.3%
[5]; [7]
  GFP response, % of DMSO: 95.6%

## O=C(OCn1ncc(Br)c(Br)c1=O)c1ccc(F)cc1
[1]
  GFP response vs DMSO: 99.7% (inactive)
[1]; [6]
  GFP response vs DMSO: 99.8%
[1]; [7]
  GFP response vs DMSO: 94.8%
[2]
  GFP response relative to DMSO: 210% (active)
[2]; [8]
  GFP response relative to DMSO: 183%
[2]; [9]
  GFP response relative to DMSO: 203%
[3]
  GFP response vs DMSO: 116% (inactive)
[4]
  GFP response, % of DMSO: 106% (inactive)
[5]
  GFP response, % of DMSO: 99.3% (inactive)
[5]; [6]
  GFP response, % of DMSO: 108%
[5]; [7]
  GFP response, % of DMSO: 92.1%

## COc1ccc(C(=O)NC(=S)NNC(=O)c2cnccn2)cc1
[1]
  GFP response vs DMSO: 99.3% (inactive)
[1]; [6]
  GFP response vs DMSO: 91.3%
[1]; [7]
  GFP response vs DMSO: 96%
[2]
  GFP response relative to DMSO: 285% (active)
[2]; [8]
  GFP response relative to DMSO: 176%
[2]; [9]
  GFP response relative to DMSO: 262%
[3]
  GFP response vs DMSO: 114% (inactive)
[4]
  GFP response, % of DMSO: 95.2% (inactive)
[5]
  GFP response, % of DMSO: 104% (inactive)
[5]; [6]
  GFP response, % of DMSO: 96.4%
[5]; [7]
  GFP response, % of DMSO: 93.3%

## COc1cccc(NC(=O)c2ccc3c(c2)CCCC3)c1
[1]
  GFP response vs DMSO: 101% (inactive)
[1]; [6]
  GFP response vs DMSO: 98.4%
[1]; [7]
  GFP response vs DMSO: 102%
[2]
  GFP response relative to DMSO: 96.2% (inactive)
[2]; [8]
  GFP response relative to DMSO: 97.2%
[2]; [9]
  GFP response relative to DMSO: 99.3%
[3]
  GFP response vs DMSO: 97.8% (inactive)
[4]
  GFP response, % of DMSO: 90.6% (inactive)
[5]
  GFP response, % of DMSO: 103% (inactive)
[5]; [6]
  GFP response, % of DMSO: 101%
[5]; [7]
  GFP response, % of DMSO: 102%

## O=c1c2c(-c3cccs3)csc2ncn1/N=C/c1ccccn1
[1]
  GFP response vs DMSO: 98.4% (inactive)
[1]; [6]
  GFP response vs DMSO: 95.2%
[1]; [7]
  GFP response vs DMSO: 96.5%
[2]
  GFP response relative to DMSO: 119% (inactive)
[2]; [8]
  GFP response relative to DMSO: 112%
[2]; [9]
  GFP response relative to DMSO: 121%
[3]
  GFP response vs DMSO: 99% (inactive)
[4]
  GFP response, % of DMSO: 99.2% (inactive)
[5]
  GFP response, % of DMSO: 91.5% (inactive)
[5]; [6]
  GFP response, % of DMSO: 92%
[5]; [7]
  GFP response, % of DMSO: 89.5%

## Cc1cc(O)c(C(=O)/C=C/c2ccccc2)c(=O)o1
[1]
  GFP response vs DMSO: 97.6% (inactive)
[1]; [6]
  GFP response vs DMSO: 101%
[1]; [7]
  GFP response vs DMSO: 96.1%
[2]
  GFP response relative to DMSO: 144% (inactive)
[2]; [8]
  GFP response relative to DMSO: 139%
[2]; [9]
  GFP response relative to DMSO: 148%
[3]
  GFP response vs DMSO: 100% (inactive)
[4]
  GFP response, % of DMSO: 97% (inactive)
[5]
  GFP response, % of DMSO: 96.5% (inactive)
[5]; [6]
  GFP response, % of DMSO: 99.7%
[5]; [7]
  GFP response, % of DMSO: 95.5%

## CC(C)(C)c1cc(C(c2cccnc2)N2CCN(CCO)CC2)cc(C(C)(C)C)c1O (centres undefined)
[1]
  GFP response vs DMSO: 98.2% (inactive)
[1]; [6]
  GFP response vs DMSO: 108%
[1]; [7]
  GFP response vs DMSO: 91.3%
[2]
  GFP response relative to DMSO: 151% (active)
[2]; [8]
  GFP response relative to DMSO: 168%
[2]; [9]
  GFP response relative to DMSO: 138%
[3]
  GFP response vs DMSO: 118% (inactive)
[4]
  GFP response, % of DMSO: 94.3% (inactive)
[5]
  GFP response, % of DMSO: 99.3% (inactive)
[5]; [6]
  GFP response, % of DMSO: 126%
[5]; [7]
  GFP response, % of DMSO: 82.8%

## O=C1C(Cl)=C(Nc2ccccc2O)C(=O)N1CCc1ccccc1
[1]
  GFP response vs DMSO: 98% (inactive)
[1]; [6]
  GFP response vs DMSO: 97.8%
[1]; [7]
  GFP response vs DMSO: 97.9%
[2]
  GFP response relative to DMSO: 103% (inactive)
[2]; [8]
  GFP response relative to DMSO: 101%
[2]; [9]
  GFP response relative to DMSO: 104%
[3]
  GFP response vs DMSO: 112% (inactive)
[4]
  GFP response, % of DMSO: 104% (inactive)
[5]
  GFP response, % of DMSO: 106% (inactive)
[5]; [6]
  GFP response, % of DMSO: 104%
[5]; [7]
  GFP response, % of DMSO: 104%

## COC(=O)CNc1c(-c2ccccn2)nc2ccc(Br)cn12
[1]
  GFP response vs DMSO: 100% (inactive)
[1]; [6]
  GFP response vs DMSO: 103%
[1]; [7]
  GFP response vs DMSO: 100%
[2]
  GFP response relative to DMSO: 96.7% (inactive)
[2]; [8]
  GFP response relative to DMSO: 96%
[2]; [9]
  GFP response relative to DMSO: 96.1%
[3]
  GFP response vs DMSO: 102% (inactive)
[4]
  GFP response, % of DMSO: 98.7% (inactive)
[5]
  GFP response, % of DMSO: 107% (inactive)
[5]; [6]
  GFP response, % of DMSO: 106%
[5]; [7]
  GFP response, % of DMSO: 104%

## O=C(Nc1cccc(O)c1)c1ccc(Br)cc1
[1]
  GFP response vs DMSO: 96% (inactive)
[1]; [6]
  GFP response vs DMSO: 97%
[1]; [7]
  GFP response vs DMSO: 97.2%
[2]
  GFP response relative to DMSO: 98.8% (inactive)
[2]; [8]
  GFP response relative to DMSO: 96.5%
[2]; [9]
  GFP response relative to DMSO: 100%
[3]
  GFP response vs DMSO: 102% (inactive)
[4]
  GFP response, % of DMSO: 103% (inactive)
[5]
  GFP response, % of DMSO: 102% (inactive)
[5]; [6]
  GFP response, % of DMSO: 102%
[5]; [7]
  GFP response, % of DMSO: 100%

## CC(Oc1ccc(Br)cc1)C(=O)Nc1nc(-c2ccccn2)cs1 (centres undefined)
[1]
  GFP response vs DMSO: 104% (inactive)
[1]; [6]
  GFP response vs DMSO: 95.9%
[1]; [7]
  GFP response vs DMSO: 105%
[2]
  GFP response relative to DMSO: 241% (active)
[2]; [8]
  GFP response relative to DMSO: 184%
[2]; [9]
  GFP response relative to DMSO: 258%
[3]
  GFP response vs DMSO: 117% (inactive)
[4]
  GFP response, % of DMSO: 92.9% (inactive)
[5]
  GFP response, % of DMSO: 98.3% (inactive)
[5]; [6]
  GFP response, % of DMSO: 97.2%
[5]; [7]
  GFP response, % of DMSO: 93.8%

## Cc1cc(-n2nc(C)cc2C)n2ncc(-c3ccccc3)c2n1
[1]
  GFP response vs DMSO: 105% (inactive)
[1]; [6]
  GFP response vs DMSO: 101%
[1]; [7]
  GFP response vs DMSO: 106%
[2]
  GFP response relative to DMSO: 95.7% (inactive)
[2]; [8]
  GFP response relative to DMSO: 95.9%
[2]; [9]
  GFP response relative to DMSO: 96.2%
[3]
  GFP response vs DMSO: 103% (inactive)
[4]
  GFP response, % of DMSO: 102% (inactive)
[5]
  GFP response, % of DMSO: 97.3% (inactive)
[5]; [6]
  GFP response, % of DMSO: 95.6%
[5]; [7]
  GFP response, % of DMSO: 98.1%
